Experimental data: ChEMBL document CHEMBL1649199 (Antimicrob Agents Chemother, 2009)

Legend:
Plasmodium falciparum [1] = test: Antimicrobial activity against Plasmodium falciparum IMT 10500 harboring Pfcrt, Pfmdr1, Pfmrp, and Pfnhe-1 polymorphisms assessed as growth inhibition after 48 hrs by scintillation counting; format: functional, organism-based; conditions: IMT 10500, 48 h
Method in brief: (§1)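 Sorbitol-synchronized (twice) culture-adapted strains were grown in type A+ human blood in RPMI 1640 with 10% human serum, 25 mM HEPES and 25 mM NaHCO3, at 37°C under 10% O2/5% CO2/85% N2. Rings (>95%) at 0.5% parasitemia and 1.5% hematocrit were exposed to drug, methanol then water, final 0.125–400 nM or 5.3–3,387 nM, with 1 μCi [3H]hypoxanthine for 48 h. IC50 from nonlinear regression versus drug-free controls.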

Plasmodium falciparum [2] = test: Antimicrobial activity against Plasmodium falciparum ms4760-7 assessed as growth inhibition after 48 hrs by scintillation counting; conditions: ms4760-7, 48 h
Plasmodium falciparum [3] = test: Antimicrobial activity against Plasmodium falciparum IMT 8425 harboring Pfcrt, Pfmdr1, Pfmrp, and Pfnhe-1 polymorphisms assessed as growth inhibition after 48 hrs by scintillation counting; format: functional, organism-based; conditions: IMT 8425, 48 h; method in brief: as §1
Plasmodium falciparum [4] = test: Antimicrobial activity against Plasmodium falciparum D6 harboring Pfcrt, Pfmdr1, Pfmrp, and Pfnhe-1 polymorphisms assessed as growth inhibition after 48 hrs by scintillation counting; format: functional, organism-based; conditions: D6, 48 h; method in brief: as §1
Plasmodium falciparum [5] = test: Antimicrobial activity against Plasmodium falciparum IMT 10336 harboring Pfcrt, Pfmdr1, Pfmrp, and Pfnhe-1 polymorphisms assessed as growth inhibition after 48 hrs by scintillation counting; format: functional, organism-based; conditions: IMT 10336, 48 h; method in brief: as §1
Plasmodium falciparum [6] = test: Antimicrobial activity against Plasmodium falciparum W2 harboring Pfcrt, Pfmdr1, Pfmrp, and Pfnhe-1 polymorphisms assessed as growth inhibition after 48 hrs by scintillation counting; format: functional, organism-based; conditions: W2, 48 h; method in brief: as §1
Plasmodium falciparum [7] = test: Antimicrobial activity against Plasmodium falciparum PA harboring Pfcrt, Pfmdr1, Pfmrp, and Pfnhe-1 polymorphisms assessed as growth inhibition after 48 hrs by scintillation counting; format: functional, organism-based
Method in brief: (§2)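 Culture-adapted strains in RPMI 1640 with 10% human serum, 25 mM HEPES, 25 mM NaHCO3, type A+ blood, 10% O2/5% CO2/85% N2, 37°C; sorbitol-synchronized twice. Rings >95%, 0.5% parasitemia, 1.5% hematocrit; drug (methanol then water) final 0.125–400 nM or 5.3–3,387 nM. [3H]hypoxanthine 1 μCi/well at time zero, 48 h; freeze-thaw, harvest, scintillation; IC50 versus drug-free control by nonlinear regression of log dose-response.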

Plasmodium falciparum [8] = test: Antimicrobial activity against Plasmodium falciparum IMT 9996 harboring Pfcrt, Pfmdr1, Pfmrp, and Pfnhe-1 polymorphisms assessed as growth inhibition after 48 hrs by scintillation counting; format: functional, organism-based; conditions: IMT 9996, 48 h; method in brief: as §1
Plasmodium falciparum [9] = test: Antimicrobial activity against Plasmodium falciparum IMT K14 harboring Pfcrt, Pfmdr1, Pfmrp, and Pfnhe-1 polymorphisms assessed as growth inhibition after 48 hrs by scintillation counting; format: functional, organism-based; conditions: IMT K14, 48 h; method in brief: as §1
Plasmodium falciparum [10] = test: Antimicrobial activity against Plasmodium falciparum FCR3 harboring Pfcrt, Pfmdr1, Pfmrp, and Pfnhe-1 polymorphisms assessed as growth inhibition after 48 hrs by scintillation counting; format: functional, organism-based; conditions: FCR3, 48 h; method in brief: as §1
Plasmodium falciparum [11] = test: Antimicrobial activity against Plasmodium falciparum FCM29 harboring Pfcrt, Pfmdr1, Pfmrp, and Pfnhe-1 polymorphisms assessed as growth inhibition after 48 hrs by scintillation counting; format: functional, organism-based; conditions: FCM29, 48 h; method in brief: as §2
Plasmodium falciparum [12] = test: Antimicrobial activity against Plasmodium falciparum ms4760-6 assessed as growth inhibition after 48 hrs by scintillation counting; conditions: ms4760-6, 48 h
Plasmodium falciparum [13] = test: Antimicrobial activity against Plasmodium falciparum IMT K4 harboring Pfcrt, Pfmdr1, Pfmrp, and Pfnhe-1 polymorphisms assessed as growth inhibition after 48 hrs by scintillation counting; format: functional, organism-based; conditions: IMT K4, 48 h; method in brief: as §1
Plasmodium falciparum [14] = test: Antimicrobial activity against Plasmodium falciparum IMT L1 harboring Pfcrt, Pfmdr1, Pfmrp, and Pfnhe-1 polymorphisms assessed as growth inhibition after 48 hrs by scintillation counting; format: functional, organism-based; conditions: IMT L1, 48 h; method in brief: as §2
Plasmodium falciparum [15] = test: Antimicrobial activity against Plasmodium falciparum IMT 9881 harboring Pfcrt, Pfmdr1, Pfmrp, and Pfnhe-1 polymorphisms assessed as growth inhibition after 48 hrs by scintillation counting; format: functional, organism-based; conditions: IMT 9881, 48 h; method in brief: as §1
Plasmodium falciparum [16] = test: Antimicrobial activity against Plasmodium falciparum IMT 31 harboring Pfcrt, Pfmdr1, Pfmrp, and Pfnhe-1 polymorphisms assessed as growth inhibition after 48 hrs by scintillation counting; format: functional, organism-based; conditions: IMT 31, 48 h; method in brief: as §1
Plasmodium falciparum [17] = test: Antimicrobial activity against Plasmodium falciparum IMT 16332 harboring Pfcrt, Pfmdr1, Pfmrp, and Pfnhe-1 polymorphisms assessed as growth inhibition after 48 hrs by scintillation counting; format: functional, organism-based; conditions: IMT 16332, 48 h; method in brief: as §1
Plasmodium falciparum [18] = test: Antimicrobial activity against Plasmodium falciparum IMT 10354 harboring Pfcrt, Pfmdr1, Pfmrp, and Pfnhe-1 polymorphisms assessed as growth inhibition after 48 hrs by scintillation counting; format: functional, organism-based; conditions: IMT 10354, 48 h; method in brief: as §1
Plasmodium falciparum [19] = test: Antimicrobial activity against Plasmodium falciparum 3D7 harboring Pfcrt, Pfmdr1, Pfmrp, and Pfnhe-1 polymorphisms assessed as growth inhibition after 48 hrs by scintillation counting; format: functional, organism-based; conditions: 3D7, 48 h; method in brief: as §1
Plasmodium falciparum [20] = test: Antimicrobial activity against Plasmodium falciparum IMT Vol harboring Pfcrt, Pfmdr1, Pfmrp, and Pfnhe-1 polymorphisms assessed as growth inhibition after 48 hrs by scintillation counting; format: functional, organism-based; method in brief: as §1
Plasmodium falciparum [21] = test: Antimicrobial activity against Plasmodium falciparum IMT 6311 harboring Pfcrt, Pfmdr1, Pfmrp, and Pfnhe-1 polymorphisms assessed as growth inhibition after 48 hrs by scintillation counting; format: functional, organism-based; conditions: IMT 6311, 48 h; method in brief: as §1
Plasmodium falciparum [22] = test: Antimicrobial activity against Plasmodium falciparum IMT Bres harboring Pfcrt, Pfmdr1, Pfmrp, and Pfnhe-1 polymorphisms assessed as growth inhibition after 48 hrs by scintillation counting; format: functional, organism-based; method in brief: as §1
Plasmodium falciparum [23] = test: Antimicrobial activity against Plasmodium falciparum IMT A4 harboring Pfcrt, Pfmdr1, Pfmrp, and Pfnhe-1 polymorphisms assessed as growth inhibition after 48 hrs by scintillation counting; format: functional, organism-based; conditions: IMT A4, 48 h; method in brief: as §2
Plasmodium falciparum [24] = test: Antimicrobial activity against Plasmodium falciparum IMT K2 harboring Pfcrt, Pfmdr1, Pfmrp, and Pfnhe-1 polymorphisms assessed as growth inhibition after 48 hrs by scintillation counting; format: functional, organism-based; conditions: IMT K2, 48 h; method in brief: as §2
Plasmodium falciparum [25] = test: Antimicrobial activity against Plasmodium falciparum IMT 16116 harboring Pfcrt, Pfmdr1, Pfmrp, and Pfnhe-1 polymorphisms assessed as growth inhibition after 48 hrs by scintillation counting; format: functional, organism-based; conditions: IMT 16116, 48 h; method in brief: as §1

For `C=C[C@H]1CN2CC[C@H]1C[C@H]2[C@H](O)c1ccnc2ccc(OC)cc12` [QUININE], the IC50 (Plasmodium falciparum [1]) was 210 nM, the IC50 (Plasmodium falciparum [2]) was 764 nM and the IC50 (Plasmodium falciparum [3]) was 148 nM. For the same molecule, the IC50 (Plasmodium falciparum [4]) was 62 nM, the IC50 (Plasmodium falciparum [5]) was 271 nM and the IC50 (Plasmodium falciparum [6]) was 686 nM. The IC50 (Plasmodium falciparum [7]) was 625 nM, the IC50 (Plasmodium falciparum [8]) was 1040 nM and the IC50 (Plasmodium falciparum [9]) was 1310 nM. For the same molecule, the IC50 (Plasmodium falciparum [10]) was 334 nM, the IC50 (Plasmodium falciparum [11]) was 580 nM and the IC50 (Plasmodium falciparum [12]) was 582 nM. It also gave an IC50 (Plasmodium falciparum [13]) of 1030 nM, an IC50 (Plasmodium falciparum [14]) of 575 nM and an IC50 (Plasmodium falciparum [15]) of 57 nM. For the same molecule, the IC50 (Plasmodium falciparum [16]) was 371 nM, the IC50 (Plasmodium falciparum [17]) was 83 nM and the IC50 (Plasmodium falciparum [18]) was 58 nM. The IC50 (Plasmodium falciparum [19]) was 128 nM, the IC50 (Plasmodium falciparum [20]) was 421 nM and the IC50 (Plasmodium falciparum [21]) was 453 nM. For the same molecule, the IC50 (Plasmodium falciparum [22]) was 500 nM, the IC50 (Plasmodium falciparum [23]) was 605 nM and the IC50 (Plasmodium falciparum [24]) was 599 nM. The IC50 (Plasmodium falciparum [25]) was 204 nM.
